Measured values reported in ChEMBL document CHEMBL4020756, “Discovery of novel substituted benzo-anellated 4-benzylamino pyrrolopyrimidines as dual EGFR and VEGFR2 inhibitors” (Bioorg Med Chem Lett, 2017).
Each block holds one compound with its values, some of them ahead of it.

Key:
[1] = biological target: Epidermal growth factor receptor (Homo sapiens, UniProt P00533); experiment: Inhibition of EGFR (unknown origin) using poly(Glu,Tyr)4:1 as substrate in presence of [gamma-33P]-ATP after 60 mins by scintillation counting analysis
[2] = biological target: Vascular endothelial growth factor receptor 2 (Homo sapiens, UniProt P35968); experiment: Inhibition of VEGFR2 (unknown origin) using poly(Glu,Tyr)4:1 as substrate in presence of [gamma-33P]-ATP after 60 mins by scintillation counting analysis
Summary of the method: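 Radiometric ATP-competition assay at 30 °C for 60 min. Kinase was 20 ng/50 µL with Poly(Glu,Tyr)4:1 substrate at 125 ng/50 µL. Buffer was 70 mM HEPES-NaOH pH 7.5 with 3 mM MgCl2, 3 mM MnCl2, 3 µM orthovanadate, 1.2 mM DTT, 50 µg/mL PEG20000 and 15 µM [γ-33P]-ATP. The stop was 2% phosphoric acid, and 33Pi incorporation was counted by scintillation. Ten concentrations from 3 nM to 100 µM gave IC50.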

[3] = tested on: MDA-MB-231; experiment: Growth inhibition of human MDA-MB-231 cells at 10 uM after 48 hrs by sulforhodamine assay relative to control; type: functional; conditions: MDA-MB-231, 48 h, read-out: GI
Summary of the method: (§1)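 Tested at a single 10 µM concentration in the NCI tumour cell panel screen. Growth inhibition was read by sulforhodamine B staining.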

[4] = tested on: MDA-MB-468; experiment: Growth inhibition of human MDA-MB-468 cells at 10 uM after 48 hrs by sulforhodamine assay relative to control; type: functional; conditions: MDA-MB-468, 48 h, read-out: GI; summary of the method: as §1
[5] = tested on: BT-549; experiment: Growth inhibition of human BT549 cells at 10 uM after 48 hrs by sulforhodamine assay relative to control; type: functional; conditions: BT-549, 48 h, read-out: GI; summary of the method: as §1
[6] = tested on: Hs-578T; experiment: Growth inhibition of human Hs578T cells at 10 uM after 48 hrs by sulforhodamine assay relative to control; type: functional; conditions: read-out: GI; summary of the method: as §1
[7] = tested on: HOP-92; experiment: Growth inhibition of human HOP92 cells at 10 uM after 48 hrs by sulforhodamine assay relative to control; type: functional; conditions: HOP-92, 48 h, read-out: GI; summary of the method: as §1
[8] = tested on: HOP-62; experiment: Growth inhibition of human HOP62 cells at 10 uM after 48 hrs by sulforhodamine assay relative to control; type: functional; conditions: HOP-62, 48 h, read-out: GI; summary of the method: as §1
[9] = tested on: NCI-H460; experiment: Growth inhibition of human NCI-H460 cells at 10 uM after 48 hrs by sulforhodamine assay relative to control; type: functional; conditions: NCI-H460, 48 h, read-out: GI; summary of the method: as §1
[10] = Solubility of the compound in pH 7.5 HEPES-NaOH buffer at > 100 uM; type: physicochemical
[11] = biological target: Serine/threonine-protein kinase MARK1 (Homo sapiens, UniProt Q9P0L2); experiment: Inhibition of MARK1 (unknown origin)
Summary of the method: (§2)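 ATP-competition kinase assay run at several inhibitor concentrations. Reduced phosphorylation of the kinase substrate was measured by scintillation counting, and IC50 values were derived.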

[12] = biological target: Death-associated protein kinase 1 (Homo sapiens, UniProt P53355); experiment: Inhibition of DAPK1 (unknown origin); summary of the method: as §2
[13] = biological target: Dual specificity mitogen-activated protein kinase kinase 1 (Homo sapiens, UniProt Q02750); experiment: Inhibition of MEK1 (unknown origin); summary of the method: as §2
[14] = biological target: Mitogen-activated protein kinase kinase kinase 2 (Homo sapiens, UniProt Q9Y2U5); experiment: Inhibition of MEKK2 (unknown origin); summary of the method: as §2
[15] = biological target: Protein kinase C alpha type (Homo sapiens, UniProt P17252); experiment: Inhibition of PKC alpha (unknown origin); summary of the method: as §2
[16] = biological target: Myotonin-protein kinase (Homo sapiens, UniProt Q09013); experiment: Inhibition of DMPK (unknown origin); summary of the method: as §2
[17] = biological target: Casein kinase I isoform alpha (Homo sapiens, UniProt P48729); experiment: Inhibition of CK1 alpha (unknown origin); summary of the method: as §2
[18] = biological target: Wee1-like protein kinase (Homo sapiens, UniProt P30291); experiment: Inhibition of Wee1 (unknown origin); summary of the method: as §2
[19] = biological target: Activin receptor type-1-like (Homo sapiens, UniProt P37023); experiment: Inhibition of ALK1 (unknown origin); summary of the method: as §2
[20] = biological target: Mitogen-activated protein kinase kinase kinase 21 (Homo sapiens, UniProt Q5TCX8); experiment: Inhibition of MLK4 (unknown origin); summary of the method: as §2
[21] = biological target: Interleukin-1 receptor-associated kinase 1 (Homo sapiens, UniProt P51617); experiment: Inhibition of IRAK (unknown origin); summary of the method: as §2
[22] = biological target: Tyrosine-protein kinase ABL1 (Homo sapiens, UniProt P00519); experiment: Inhibition of c-Abl (unknown origin); summary of the method: as §2
[23] = biological target: Tyrosine-protein kinase JAK2 (Homo sapiens, UniProt O60674); experiment: Inhibition of JAK2 (unknown origin); summary of the method: as §2
Chain of Tyrosine-protein kinase JAK2 (O60674 whole entry): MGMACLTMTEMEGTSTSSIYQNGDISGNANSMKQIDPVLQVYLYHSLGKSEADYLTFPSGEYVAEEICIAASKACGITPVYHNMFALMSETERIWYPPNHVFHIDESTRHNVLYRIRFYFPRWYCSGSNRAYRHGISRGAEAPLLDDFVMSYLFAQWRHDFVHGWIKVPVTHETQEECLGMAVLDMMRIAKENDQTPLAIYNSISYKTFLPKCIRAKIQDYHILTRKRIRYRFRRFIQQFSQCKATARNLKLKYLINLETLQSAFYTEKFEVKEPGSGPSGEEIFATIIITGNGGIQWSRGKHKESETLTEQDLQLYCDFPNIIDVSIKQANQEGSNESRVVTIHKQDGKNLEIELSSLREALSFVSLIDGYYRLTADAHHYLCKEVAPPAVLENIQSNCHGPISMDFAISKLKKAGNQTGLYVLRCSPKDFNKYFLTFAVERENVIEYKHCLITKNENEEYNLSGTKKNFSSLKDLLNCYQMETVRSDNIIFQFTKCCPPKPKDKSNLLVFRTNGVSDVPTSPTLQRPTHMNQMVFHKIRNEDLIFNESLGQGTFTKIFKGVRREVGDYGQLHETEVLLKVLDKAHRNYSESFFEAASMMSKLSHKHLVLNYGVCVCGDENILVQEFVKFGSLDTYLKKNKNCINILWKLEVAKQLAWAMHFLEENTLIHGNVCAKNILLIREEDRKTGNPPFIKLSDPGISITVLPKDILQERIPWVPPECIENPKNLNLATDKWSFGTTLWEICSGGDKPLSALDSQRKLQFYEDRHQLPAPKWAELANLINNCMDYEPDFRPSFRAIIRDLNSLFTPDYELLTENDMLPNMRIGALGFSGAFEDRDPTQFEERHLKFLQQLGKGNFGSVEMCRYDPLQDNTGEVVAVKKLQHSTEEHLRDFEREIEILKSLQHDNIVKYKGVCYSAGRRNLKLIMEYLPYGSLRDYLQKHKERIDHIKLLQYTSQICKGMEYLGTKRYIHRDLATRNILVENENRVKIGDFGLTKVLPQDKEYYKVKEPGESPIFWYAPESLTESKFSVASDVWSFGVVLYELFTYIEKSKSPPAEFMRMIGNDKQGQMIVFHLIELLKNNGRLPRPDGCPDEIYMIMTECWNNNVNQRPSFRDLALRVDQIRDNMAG

Chain of Vascular endothelial growth factor receptor 2 (P35968 whole entry): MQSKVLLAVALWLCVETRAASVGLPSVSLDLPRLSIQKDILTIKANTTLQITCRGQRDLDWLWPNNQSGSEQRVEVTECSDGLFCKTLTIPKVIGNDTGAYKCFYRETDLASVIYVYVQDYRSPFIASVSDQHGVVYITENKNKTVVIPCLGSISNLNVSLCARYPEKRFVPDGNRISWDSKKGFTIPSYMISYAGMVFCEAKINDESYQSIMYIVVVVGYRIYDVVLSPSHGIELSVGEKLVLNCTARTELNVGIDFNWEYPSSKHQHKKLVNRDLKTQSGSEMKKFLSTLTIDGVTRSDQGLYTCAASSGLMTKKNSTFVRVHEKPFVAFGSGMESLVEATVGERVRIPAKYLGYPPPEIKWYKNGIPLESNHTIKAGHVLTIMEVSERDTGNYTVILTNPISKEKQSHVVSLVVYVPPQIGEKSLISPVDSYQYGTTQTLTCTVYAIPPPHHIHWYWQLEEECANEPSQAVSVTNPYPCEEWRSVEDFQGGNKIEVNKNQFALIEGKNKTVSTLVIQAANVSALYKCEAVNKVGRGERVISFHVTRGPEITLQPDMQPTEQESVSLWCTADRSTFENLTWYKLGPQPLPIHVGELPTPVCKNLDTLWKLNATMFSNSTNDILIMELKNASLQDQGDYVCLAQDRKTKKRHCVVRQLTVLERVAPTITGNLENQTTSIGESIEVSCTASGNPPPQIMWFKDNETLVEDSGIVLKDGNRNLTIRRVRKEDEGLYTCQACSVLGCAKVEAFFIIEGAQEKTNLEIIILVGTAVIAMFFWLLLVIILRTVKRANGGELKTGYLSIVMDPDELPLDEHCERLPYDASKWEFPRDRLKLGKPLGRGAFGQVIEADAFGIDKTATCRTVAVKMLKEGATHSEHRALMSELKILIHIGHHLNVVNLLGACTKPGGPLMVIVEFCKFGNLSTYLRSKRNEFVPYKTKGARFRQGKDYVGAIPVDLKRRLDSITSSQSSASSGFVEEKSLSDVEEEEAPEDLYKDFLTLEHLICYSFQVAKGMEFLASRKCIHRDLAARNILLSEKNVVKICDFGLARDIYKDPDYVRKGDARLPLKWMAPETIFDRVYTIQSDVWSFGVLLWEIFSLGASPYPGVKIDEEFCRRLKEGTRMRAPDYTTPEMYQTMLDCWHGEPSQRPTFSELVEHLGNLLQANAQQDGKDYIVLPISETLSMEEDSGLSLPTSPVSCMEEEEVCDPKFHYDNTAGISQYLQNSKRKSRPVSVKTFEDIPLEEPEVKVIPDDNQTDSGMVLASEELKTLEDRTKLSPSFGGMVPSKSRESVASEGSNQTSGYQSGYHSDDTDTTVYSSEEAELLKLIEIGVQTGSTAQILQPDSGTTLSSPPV
Chain of Epidermal growth factor receptor (P00533 whole entry): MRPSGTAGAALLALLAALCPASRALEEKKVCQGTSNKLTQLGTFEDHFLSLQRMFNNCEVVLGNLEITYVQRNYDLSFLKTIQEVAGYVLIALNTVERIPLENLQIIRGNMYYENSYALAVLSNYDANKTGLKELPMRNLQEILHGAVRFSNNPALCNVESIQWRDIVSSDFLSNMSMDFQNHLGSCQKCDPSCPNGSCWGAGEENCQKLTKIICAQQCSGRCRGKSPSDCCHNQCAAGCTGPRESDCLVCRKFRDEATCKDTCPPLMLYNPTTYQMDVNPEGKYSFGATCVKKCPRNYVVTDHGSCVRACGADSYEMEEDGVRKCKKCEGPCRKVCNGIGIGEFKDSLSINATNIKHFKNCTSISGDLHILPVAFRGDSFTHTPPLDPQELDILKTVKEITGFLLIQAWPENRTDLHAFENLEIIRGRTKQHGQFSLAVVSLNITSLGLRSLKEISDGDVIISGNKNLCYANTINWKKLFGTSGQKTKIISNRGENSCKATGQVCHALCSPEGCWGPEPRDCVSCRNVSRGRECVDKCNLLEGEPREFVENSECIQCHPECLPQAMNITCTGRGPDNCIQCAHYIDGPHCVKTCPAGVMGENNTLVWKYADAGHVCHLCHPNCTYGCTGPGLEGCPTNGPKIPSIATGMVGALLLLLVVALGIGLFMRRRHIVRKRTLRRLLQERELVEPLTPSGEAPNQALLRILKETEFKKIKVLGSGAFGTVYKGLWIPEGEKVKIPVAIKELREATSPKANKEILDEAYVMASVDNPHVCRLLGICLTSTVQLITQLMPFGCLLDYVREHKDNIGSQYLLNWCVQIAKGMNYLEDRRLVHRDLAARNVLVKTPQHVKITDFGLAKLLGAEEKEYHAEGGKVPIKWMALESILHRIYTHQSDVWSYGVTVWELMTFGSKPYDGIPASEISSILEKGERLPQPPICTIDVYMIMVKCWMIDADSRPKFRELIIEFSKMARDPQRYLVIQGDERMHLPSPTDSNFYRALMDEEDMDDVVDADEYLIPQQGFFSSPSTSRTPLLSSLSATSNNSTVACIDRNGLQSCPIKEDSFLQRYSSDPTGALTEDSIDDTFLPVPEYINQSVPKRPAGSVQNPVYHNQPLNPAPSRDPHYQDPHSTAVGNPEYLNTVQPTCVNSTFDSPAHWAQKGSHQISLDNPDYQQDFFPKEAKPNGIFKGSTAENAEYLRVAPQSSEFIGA
Chain of Interleukin-1 receptor-associated kinase 1 (P51617 whole entry): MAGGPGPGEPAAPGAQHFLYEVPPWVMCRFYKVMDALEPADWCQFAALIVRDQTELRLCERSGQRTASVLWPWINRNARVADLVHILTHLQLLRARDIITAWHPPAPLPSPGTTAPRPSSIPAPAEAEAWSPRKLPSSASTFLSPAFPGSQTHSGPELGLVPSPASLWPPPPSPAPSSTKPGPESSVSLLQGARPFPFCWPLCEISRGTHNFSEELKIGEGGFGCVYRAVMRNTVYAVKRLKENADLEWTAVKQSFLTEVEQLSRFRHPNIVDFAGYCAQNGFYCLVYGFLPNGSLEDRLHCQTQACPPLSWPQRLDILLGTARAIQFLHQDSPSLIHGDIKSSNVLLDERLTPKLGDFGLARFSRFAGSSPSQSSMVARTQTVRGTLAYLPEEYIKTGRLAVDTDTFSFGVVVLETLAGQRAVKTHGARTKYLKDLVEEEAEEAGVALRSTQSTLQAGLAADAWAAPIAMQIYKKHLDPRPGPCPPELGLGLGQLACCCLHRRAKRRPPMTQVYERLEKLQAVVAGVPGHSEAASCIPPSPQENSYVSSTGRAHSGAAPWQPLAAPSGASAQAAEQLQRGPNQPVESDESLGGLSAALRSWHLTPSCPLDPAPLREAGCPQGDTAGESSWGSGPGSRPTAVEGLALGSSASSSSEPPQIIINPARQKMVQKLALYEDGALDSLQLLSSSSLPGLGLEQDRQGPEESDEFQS
Chain of Mitogen-activated protein kinase kinase kinase 2 (Q9Y2U5 whole entry): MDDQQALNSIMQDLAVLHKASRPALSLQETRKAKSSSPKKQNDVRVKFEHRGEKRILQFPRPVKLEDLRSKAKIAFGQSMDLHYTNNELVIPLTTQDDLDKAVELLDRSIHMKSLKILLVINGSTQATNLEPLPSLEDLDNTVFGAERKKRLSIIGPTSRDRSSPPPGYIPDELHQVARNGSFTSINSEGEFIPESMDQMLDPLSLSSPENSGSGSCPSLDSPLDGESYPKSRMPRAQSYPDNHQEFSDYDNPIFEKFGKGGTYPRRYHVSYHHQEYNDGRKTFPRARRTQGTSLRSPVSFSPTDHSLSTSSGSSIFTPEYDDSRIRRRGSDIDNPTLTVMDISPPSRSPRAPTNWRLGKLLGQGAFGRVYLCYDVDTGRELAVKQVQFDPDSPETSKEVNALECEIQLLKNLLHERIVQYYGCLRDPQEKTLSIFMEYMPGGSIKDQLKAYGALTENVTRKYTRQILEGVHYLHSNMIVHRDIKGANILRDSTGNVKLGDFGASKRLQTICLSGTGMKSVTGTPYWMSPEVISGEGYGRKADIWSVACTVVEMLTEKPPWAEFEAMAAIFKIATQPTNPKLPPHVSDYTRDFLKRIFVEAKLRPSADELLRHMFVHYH

Ki [1]: 1.26 µM
Ki ([2]; read-out: Ki): 3.99 µM
Compound: COc1cccc(CNc2nc(N)nc3[nH]c4ccc(O)cc4c23)c1

Ki [1]: 0.08 µM
Ki ([2]; read-out: Ki): 3.24 µM
Compound: Nc1nc(NCc2ccc(Cl)cc2)c2c(n1)[nH]c1ccc(O)cc12
inhibition of growth at 10 µM [3]: 65%
inhibition of growth at 10 µM [4]: 71%
inhibition of growth at 10 µM [5]: 24%
inhibition of growth at 10 µM [6]: 33%
inhibition of growth at 10 µM [7]: 57%
inhibition of growth at 10 µM [8]: 31%
inhibition of growth at 10 µM [9]: 25%

Ki [1]: 0.09 µM
Ki ([2]; read-out: Ki): 3.26 µM
Compound: Cc1ccc(CNc2nc(N)nc3[nH]c4ccc(O)cc4c23)cc1

Ki [1]: 0.29 µM
Compound: Nc1nc(NCc2cccc(Cl)c2)c2c(n1)[nH]c1ccc(O)cc12

Ki [1]: 0.7 µM
Ki ([2]; read-out: Ki): 2.76 µM
Compound: Nc1nc(NCc2ccccc2)c2c(n1)[nH]c1ccc(O)cc12

Ki [1]: 0.9 µM
Compound: Cc1cc2[nH]c3nc(N)nc(NCc4cccc(Cl)c4)c3c2cc1O

Second part, the compound before the results:

Compound: COc1ccc(CNc2nc(N)nc3[nH]c4ccc(O)cc4c23)cc1
Ki [1]: 0.12 µM

Compound: Nc1nc(NCc2ccccc2)c2c(n1)[nH]c1cc(Cl)c(O)cc12
Ki [1]: 0.27 µM
Ki [2]: Not Active
inhibition of growth at 10 µM [3]: 34%
inhibition of growth at 10 µM [4]: 28%
inhibition of growth at 10 µM [5]: 21%
inhibition of growth at 10 µM [6]: 16%
inhibition of growth at 10 µM [7]: 19%
inhibition of growth at 10 µM [8]: 20%
inhibition of growth at 10 µM [9]: 5%

Compound: C[C@H](Nc1nc(N)nc2[nH]c3ccc(O)cc3c12)c1ccccc1
Ki [1]: 0.52 µM
Ki ([2]; read-out: Ki): 4.15 µM

Compound: COc1ccc(CNc2nc(N)nc3[nH]c4cc(C)c(O)cc4c23)cc1
Ki [1]: 5.95 µM

Compound: Cc1cc2[nH]c3nc(N)nc(NCc4ccc(Cl)cc4)c3c2cc1O
Ki [1]: 0.11 µM
Ki [2]: Not Active

Compound: COc1ccccc1CNc1nc(N)nc2[nH]c3cc(C)c(O)cc3c12
Ki [1]: 4.03 µM
Ki ([2]; read-out: Ki): 7.24 µM

Compound: Cc1cc2[nH]c3nc(N)nc(NCc4ccccc4)c3c2cc1O
Ki [1]: 0.64 µM
Ki ([2]; read-out: Ki): 4.83 µM

Compound: COc1cc2[nH]c3nc(N)nc(NCc4ccccc4)c3c2cc1O
Ki [1]: 0.61 µM
Ki ([2]; read-out: Ki): 13.4 µM

Compound: C[C@@H](Nc1nc(N)nc2[nH]c3ccc(O)cc3c12)c1ccccc1
Ki [1]: 0.91 µM
Ki ([2]; read-out: Ki): 1.93 µM

Compound: Nc1nc(NCc2ccccc2)c2c(n1)[nH]c1cc(Br)c(O)cc12
Ki [1]: 0.37 µM
Ki [2]: Not Active

Compound: COc1ccccc1CNc1nc(N)nc2[nH]c3ccc(O)cc3c12
Ki [1]: 1.87 µM
Ki ([2]; read-out: Ki): 0.85 µM
inhibition of growth at 10 µM [3]: 73%
inhibition of growth at 10 µM [4]: 55%
inhibition of growth at 10 µM [5]: 37%
inhibition of growth at 10 µM [6]: 41%
inhibition of growth at 10 µM [7]: 66%
inhibition of growth at 10 µM [8]: 63%
inhibition of growth at 10 µM [9]: 82%

Compound: Nc1nc(NCCc2ccccc2)c2c(n1)[nH]c1ccc(O)cc12
Ki [1]: 0.64 µM
Ki ([2]; read-out: Ki): 4.47 µM

Compound: COc1ccc(CNc2nc(N)nc3[nH]c4ccc(O)cc4c23)cc1OC
Ki [1]: 3.68 µM
Ki ([2]; read-out: Ki): 11.1 µM

Compound: Cc1ccc(CNc2nc(N)nc3[nH]c4cc(C)c(O)cc4c23)cc1
Ki [1]: 5.67 µM
Ki [2]: Not Active
solubility [10]: Soluble
IC50 [11]: > 100 µM
IC50 [12]: > 100 µM
IC50 [13]: > 100 µM
IC50 [14]: > 100 µM
IC50 [15]: > 100 µM
IC50 [16]: > 100 µM
IC50 [17]: > 100 µM
IC50 [18]: > 100 µM
IC50 [19]: > 100 µM
IC50 [20]: > 100 µM
IC50 [21]: > 100 µM
IC50 [22]: > 100 µM
IC50 [23]: > 100 µM
